Measured values reported in paper PMC11471106 (Drug Design, Development and Therapy, 2024).

Tested on: MCF-7 cells
Experiment: Inhibition of [125I]I-AM uptake into MCF-7 cells by blocking agents
Type: cell-based
Details: blocking agent at 1 mm
In short: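 Blocking uptake study in MCF-7 cells, cultured and given radiotracer as in the standard uptake assay (serum-free MEM + 0.2% BSA, 37 °C, gamma counting of lysate versus medium). Cells were treated separately with unlabelled parent compound, tamoxifen or 17β-estradiol, each at one stated concentration. Groups were compared by one-way ANOVA with Tukey's multiple comparison test.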

SMILES | effect on uptake of [125I]I-AM into MCF-7 cells
C[C@]12CC[C@@H]3c4ccc(O)cc4CC[C@H]3[C@@H]1CC[C@@H]2O [estradiol, 17 β -estradiol] | not inhibited
CC/C(=C(\c1ccccc1)c1ccc(OCCN(C)C)cc1)c1ccccc1 [tamoxifen] | significantly inhibited
